From ChEMBL document CHEMBL1155387, “Substituted fused bicyclic pyrrolizinones as potent, orally bioavailable hNK1 antagonists” (Bioorg Med Chem Lett, 2010)
Values joined by “and” are separate entries in the source; they are usually repeats but may differ in a detail not shown here. Identical values can stand only once.

Columns and labels:
[1] = Stability in rhesus monkey microsomes assessed as compound remaining after 60 mins; type: ADME, Macaca mulatta, Microsome; details: read-out: Stability
[2] = Stability in human microsomes assessed as compound remaining after 60 mins; type: ADME, Microsome; details: read-out: Stability
[3] = system: Gerbillinae; experiment: Inhibition of GR-73632-induced foot tapping in gerbils at 3 mg/kg, iv after 24 hrs; type: functional; details: for inhibition in vivo at 3 mg/kg: Gerbillinae, iv, 24 h
Summary of the method: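 Gerbils dosed iv at 3 mg/kg; foot tapping induced by NK1 agonist GR73632 evaluated 24 h post-dose; percent inhibition of the tapping response.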

[4] = Stability in dog microsomes assessed as compound remaining after 60 mins; type: ADME, Canis lupus familiaris, Microsome; details: read-out: Stability
[5] = target: Cytochrome P450 2C9 (Homo sapiens, UniProt P11712); experiment: Inhibition of CYP2C9; type: ADME
[6] = Half life in rat; type: ADME, organism-based; details: in vivo
[7] = system: Gerbillinae; experiment: Inhibition of GR-73632-induced foot taping in iv dosed gerbils after 1 hr; type: functional; details: read-out: ID50 (the source's name)
[8] = Plasma clearance in rat; type: ADME, organism-based
[9] = Inhibition of sodium channel
Summary of the method: (§1)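 Ion-channel binding assay; IC50 values calculated for sodium channel and for calcium channel (diltiazem site).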

[10] = target: Cytochrome P450 2D6 (Homo sapiens, UniProt P10635); experiment: Inhibition of CYP2D6; type: ADME
[11] = target: T1, Substance-P receptor (Homo sapiens, UniProt P25103); experiment: Displacement of [125I]substance P from human NK1 receptor expressed in CHO cells in the presence of 50 percent human serum; type: cell-based
[12] = Volume of distribution in rat; type: ADME, organism-based; details: in vivo
[13] = target: Cytochrome P450 3A4 (Homo sapiens, UniProt P08684); experiment: Inhibition of CYP3A4; type: ADME
[14] = Stability in rat microsomes assessed as compound remaining after 60 mins; type: ADME, Microsome; details: read-out: Stability
[15] = Ratio of drug level in brain to plasma in rat at 1 mg/kg, iv after 4 hrs; type: ADME, organism-based; design: dose 1 mg/kg, route intravenous; details: brain and plasma
[16] = system: Gerbillinae; experiment: Inhibition of GR-73632-induced foot taping in iv dosed gerbils after 24 hrs; type: functional; details: read-out: ID50 (the source's name)
[17] = Oral bioavailability in rat; type: ADME, organism-based; details: in vivo
[18] = Displacement of diltiazem […] from calcium channel; summary of the method: as §1
[19] = target: T1, Substance-P receptor; experiment: Displacement of [125I]substance P from human NK1 receptor expressed in CHO cells; type: cell-based
Summary of the method: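 Competition binding: [125I]-labelled substance P displaced from cloned human NK1 receptor expressed in CHO cells; IC50 reported as mean of n = 3.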

[20] = target: T1, Substance-P receptor; experiment: Antagonist activity at human NK1 receptor expressed in CHO cells assessed as inhibition of substance P-induced inositol phosphate generation at 100 nM; type: functional, cell-based
[21] = system: Gerbillinae; experiment: Inhibition of GR-73632-induced foot tapping in gerbils at 1 mg/kg, iv after 0.1 hrs; type: functional
[22] = system: Gerbillinae; experiment: Inhibition of GR-73632-induced foot tapping in gerbils at 1 mg/kg, iv after 1 hr; type: functional
Summary of the method: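 Gerbils given 1 mg/kg iv; GR73632-induced foot tapping challenged 1 h after dosing; inhibition of tapping scored.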

[23] = Potency (IC50) in iv dosed gerbil brain after 1 hr; details: gerbillinae
[24] = Plasma clearance in dog; type: ADME, organism-based, Canis lupus familiaris
[25] = Volume of distribution in dog; type: ADME, organism-based, Canis lupus familiaris; details: in vivo
[26] = target: T2, PXR (nuclear receptor subfamily 1 group I member 2) (Homo sapiens, UniProt O75469); experiment: inhibition of human PXR at 10 uM
T2 sequence (O75469 whole entry): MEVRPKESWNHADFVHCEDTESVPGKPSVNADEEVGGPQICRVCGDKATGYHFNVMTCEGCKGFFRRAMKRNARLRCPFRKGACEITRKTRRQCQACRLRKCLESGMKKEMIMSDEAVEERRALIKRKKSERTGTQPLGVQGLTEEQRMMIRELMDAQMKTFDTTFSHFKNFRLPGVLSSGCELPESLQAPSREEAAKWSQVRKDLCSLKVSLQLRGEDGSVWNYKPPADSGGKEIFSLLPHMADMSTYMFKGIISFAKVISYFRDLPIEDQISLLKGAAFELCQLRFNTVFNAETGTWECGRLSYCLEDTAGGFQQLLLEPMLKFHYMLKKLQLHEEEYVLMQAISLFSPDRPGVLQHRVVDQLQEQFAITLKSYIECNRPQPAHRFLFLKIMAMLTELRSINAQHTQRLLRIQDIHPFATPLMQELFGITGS

[27] = Half life in rhesus monkey; type: ADME, organism-based, Macaca mulatta; details: in vivo
[28] = Oral bioavailability in dog; type: ADME, organism-based, Canis lupus familiaris; details: in vivo
[29] = Induction of CYP3A4 expression in human LS180 cells relative to rifampin; type: ADME, cell-based
Summary of the method: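 Human LS180 cells treated with test compound at 10 µM. CYP3A4 induction is expressed as fold induction.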

[30] = Volume of distribution in rhesus monkey; type: ADME, organism-based, Macaca mulatta; details: in vivo
[31] = Plasma clearance in rhesus monkey; type: ADME, organism-based, Macaca mulatta
[32] = Oral bioavailability in rhesus monkey; type: ADME, organism-based, Macaca mulatta; details: in vivo
[33] = Half life in dog; type: ADME, organism-based, Canis lupus familiaris; details: in vivo
[34] = Potency (IC50) in iv dosed gerbil after 1 hr; details: gerbillinae, plasma

T1 sequence (P25103 whole entry): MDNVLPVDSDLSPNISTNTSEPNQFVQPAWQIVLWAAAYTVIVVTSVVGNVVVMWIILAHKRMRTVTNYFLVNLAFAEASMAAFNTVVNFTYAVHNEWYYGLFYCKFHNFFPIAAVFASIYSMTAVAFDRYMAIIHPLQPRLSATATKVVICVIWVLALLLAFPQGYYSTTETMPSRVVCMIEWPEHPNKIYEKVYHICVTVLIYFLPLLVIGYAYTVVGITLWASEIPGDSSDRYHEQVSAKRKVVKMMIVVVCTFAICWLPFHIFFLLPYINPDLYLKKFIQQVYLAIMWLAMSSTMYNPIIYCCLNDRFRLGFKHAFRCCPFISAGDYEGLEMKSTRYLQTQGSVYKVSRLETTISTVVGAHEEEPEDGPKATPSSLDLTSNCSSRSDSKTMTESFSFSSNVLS
Cytochrome P450 3A4, sequence (P08684 whole entry): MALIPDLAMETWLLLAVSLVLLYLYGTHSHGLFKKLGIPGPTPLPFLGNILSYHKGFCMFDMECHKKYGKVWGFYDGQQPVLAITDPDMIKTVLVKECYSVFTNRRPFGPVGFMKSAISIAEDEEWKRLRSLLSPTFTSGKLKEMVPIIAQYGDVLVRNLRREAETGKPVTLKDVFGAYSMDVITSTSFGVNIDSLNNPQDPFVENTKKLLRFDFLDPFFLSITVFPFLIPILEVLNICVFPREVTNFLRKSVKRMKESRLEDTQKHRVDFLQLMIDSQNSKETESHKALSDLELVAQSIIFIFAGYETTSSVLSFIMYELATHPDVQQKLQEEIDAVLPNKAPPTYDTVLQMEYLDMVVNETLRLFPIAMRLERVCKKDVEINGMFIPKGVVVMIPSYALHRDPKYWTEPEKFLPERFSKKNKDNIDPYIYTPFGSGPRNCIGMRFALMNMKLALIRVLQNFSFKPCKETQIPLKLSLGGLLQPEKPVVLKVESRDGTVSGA
Cytochrome P450 2D6, sequence (P10635 whole entry): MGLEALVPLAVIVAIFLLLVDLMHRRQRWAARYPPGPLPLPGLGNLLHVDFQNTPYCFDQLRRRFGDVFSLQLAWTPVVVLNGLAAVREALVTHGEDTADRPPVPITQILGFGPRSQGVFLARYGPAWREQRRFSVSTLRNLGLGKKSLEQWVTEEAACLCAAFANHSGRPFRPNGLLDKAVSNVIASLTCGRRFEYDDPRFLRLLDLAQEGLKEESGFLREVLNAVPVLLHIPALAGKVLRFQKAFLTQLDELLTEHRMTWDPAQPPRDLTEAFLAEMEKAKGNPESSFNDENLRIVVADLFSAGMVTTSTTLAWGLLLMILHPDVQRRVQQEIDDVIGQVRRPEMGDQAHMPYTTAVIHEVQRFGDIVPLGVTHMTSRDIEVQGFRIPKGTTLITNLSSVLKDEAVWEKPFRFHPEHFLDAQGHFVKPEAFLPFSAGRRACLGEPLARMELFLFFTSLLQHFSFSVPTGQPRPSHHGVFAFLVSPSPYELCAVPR
Cytochrome P450 2C9, sequence (P11712 whole entry): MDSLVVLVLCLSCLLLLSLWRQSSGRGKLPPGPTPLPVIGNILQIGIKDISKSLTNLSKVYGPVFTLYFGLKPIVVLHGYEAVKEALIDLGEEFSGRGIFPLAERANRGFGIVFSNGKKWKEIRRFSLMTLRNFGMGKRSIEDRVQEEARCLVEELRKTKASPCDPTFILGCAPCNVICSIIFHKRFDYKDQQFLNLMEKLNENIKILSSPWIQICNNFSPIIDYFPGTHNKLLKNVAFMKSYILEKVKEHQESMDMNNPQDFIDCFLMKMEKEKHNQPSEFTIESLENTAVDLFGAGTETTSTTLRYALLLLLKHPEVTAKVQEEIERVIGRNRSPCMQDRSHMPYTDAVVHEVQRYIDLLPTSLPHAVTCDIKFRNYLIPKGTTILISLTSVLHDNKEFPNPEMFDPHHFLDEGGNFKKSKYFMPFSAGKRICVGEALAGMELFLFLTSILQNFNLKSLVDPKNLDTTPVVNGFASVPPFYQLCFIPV

| SMILES | remaining at 1 h [1] | remaining at 1 h [2] | inhibition in vivo at 3 mg/kg [3] | remaining at 1 h [4] | half-life [6] | ED50 [7] | clearance [8] | IC50 [9] | IC50 [11] | Vd [12] | remaining at 1 h [14] | Kp at 4 h [15] | ED50 [16] | bioavailability [17] | IC50 [18] | IC50 [19] | inhibition of substance P-induced inositol phosphate generation [20] | inhibition in vivo at 1 mg/kg [21] | inhibition in vivo at 1 mg/kg [22] | also measured |
| --- | --- | --- | --- | --- | --- | --- | --- | --- | --- | --- | --- | --- | --- | --- | --- | --- | --- | --- | --- | --- |
| C[C@@H](O[C@H]1CN2C(=O)CC(N)[C@H]2[C@@H]1c1ccc(F)cc1)c1cc(C(F)(F)F)cc(C(F)(F)F)c1 (stereo in doubt; 15a) | 91% | 66% | 100% | 89% | 7.7 h | 0.88 mg/kg | 8.9 mL/min/kg | 7720 nM | 0.6 nM | 5.9 L/kg | 85% | 1.4 | 0.92 mg/kg | 78% | 1880 nM | 0.09 nM |  |  |  | Activity [5]: 45 µM; Activity [10]: 66 µM; Activity [13]: > 100 µM |
| CC(=O)N1C[C@H](O[C@H](C)c2cc(C(F)(F)F)cc(C(F)(F)F)c2)[C@@H](c2ccc(F)cc2)[C@@H]1CO |  |  | 0% |  |  |  |  |  | 43.1 nM |  |  |  |  |  |  | 0.3 nM | 91% | 49% |  |  |
| C[C@@H](O[C@H]1CN2C(=O)CC[C@H]2[C@@H]1c1ccc(F)cc1)c1cc(C(F)(F)F)cc(C(F)(F)F)c1 |  |  | 100% |  |  |  |  |  | 2.2 nM |  |  |  |  |  |  |  | 67% | 100% | 100% |  |
| C[C@@H](O[C@H]1CN2C(=O)C(NCc3nn[nH]c3CN(C)C)C[C@H]2[C@@H]1c1ccc(F)cc1)c1cc(C(F)(F)F)cc(C(F)(F)F)c1 (some centres not stated) |  |  |  |  |  |  |  | 2410 nM | 1.4 nM |  |  |  |  |  | 301 nM | 0.13 nM | 40% |  | 88% |  |
| C[C@@H](O[C@H]1CN2C(=O)CC(n3cnnc3)[C@H]2[C@@H]1c1ccc(F)cc1)c1cc(C(F)(F)F)cc(C(F)(F)F)c1 (some centres not stated) |  |  |  |  |  |  |  | 7820 nM | 0.83 nM |  |  |  |  |  | > 10000 nM | 0.07 nM | 52% |  | 0% |  |
| C[C@@H](O[C@H]1CN2C(=O)C(O)C[C@H]2[C@@H]1c1ccc(F)cc1)c1cc(C(F)(F)F)cc(C(F)(F)F)c1 (stereo in doubt; 2b) | 23% | 54% |  | 73% | 13 h | 0.02 mg/kg | 5.1 mL/min/kg | 4360 nM and 2600 nM | 0.91 nM | 4.2 L/kg | 60% | 1 | 0.016 mg/kg | 93% | 9400 nM and 2600 nM | 0.08 nM |  |  |  | inhibition (INH) ([3]; 3 mg/kg): 100%; IC50 at 1 h [23]: 3.8 nM; INH [5]: > 100 µM; clearance [24]: 0.8 mL/min/kg; Vd [25]: 2.8 L/kg; INH [10]: 62.2 µM; inhibition at 10 µM [26]: 31%; INH [13]: > 100 µM; half-life [27]: 80.4 h; bioavailability [28]: 98%; Ratio [29]: 13; Vd [30]: 2.6 L/kg; clearance [31]: 1 mL/min/kg; bioavailability [32]: 68%; half-life [33]: 128 h; IC50 at 1 h [34]: 8.4 nM |
